According to ChEMBL document CHEMBL2176938, “Virtual screening and optimization yield low-nanomolar inhibitors of the tautomerase activity of Plasmodium falciparum macrophage migration inhibitory factor” (J Med Chem, 2012):

target: T1, Macrophage migration inhibitory factor (Homo sapiens, UniProt P14174); test: Inhibition of human MIF; settings: not given
T1 sequence (P14174 whole entry): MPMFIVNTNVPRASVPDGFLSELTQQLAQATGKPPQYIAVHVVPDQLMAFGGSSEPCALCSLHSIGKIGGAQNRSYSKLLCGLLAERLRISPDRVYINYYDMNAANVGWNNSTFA

Compound	Ki
COc1cccc(Oc2cc(C)nc(N3CCOCC3)c2)c1	Not Active

same assay, conditions: read-out: Ki

Compound	Ki [µM]
Cc1cc(Oc2cccc(O)c2)cc(-c2ccccc2)n1	101
COc1ccc(-c2cc(Oc3cc(C)cc(OC)c3)cc(C)n2)cc1	270

target: T2, Macrophage migration inhibitory factor homologue (Plasmodium falciparum (isolate 3D7), UniProt Q8I5C5); test: Inhibition of recombinant Plasmodium falciparum MIF expressed in Escherichia coli BL21 (DE3) assessed as ketonization of enol form of 4-HPP substrate after 10 mins; settings: not given
T2 sequence (Q8I5C5 whole entry): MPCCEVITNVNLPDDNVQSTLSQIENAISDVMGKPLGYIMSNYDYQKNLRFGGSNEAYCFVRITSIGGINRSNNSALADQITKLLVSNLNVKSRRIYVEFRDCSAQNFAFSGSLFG
Method in brief: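 PfMIF (75 nM trimer) in 25 mM potassium phosphate pH 7.4, preincubated 10 min with inhibitor at 1.5, 5 and 10 μM; DMSO vehicle 1% final. Started by adding enol 4-HPP (dissolved in absolute EtOH, stored −20°C) at varied concentrations. Enol-to-keto conversion read as fall in absorbance at 306 nm over 90 s; Ki values derived.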

Compound	Ki	IC50 [µM]
CC1(C)CC(=O)C=C(Nc2ccc(S(N)(=O)=O)cc2)C1	Not Active	–
CNC(=O)c1cccc2cccc(Sc3ccccc3C(=O)O)c12	Not Active	–
CC(=O)c1ccc(-c2ccc(C(=O)N3CCC(C(N)=O)CC3)o2)cc1	Not Active	–
O=C(NCc1ccc(F)cc1F)Nc1cnccc1C(F)(F)F	Not Active	–
CN1C(=O)N[C@@H](c2ccccc2)C2=C1CN(c1cccc(C(=O)O)c1)C2=O	Not Active	–
COc1ccc(NC(=O)[C@H]2CCC(C)=C(C)[C@@H]2C(=O)O)c(N2CCOCC2)n1	Not Active	–
Oc1cccc(Oc2ccc(-c3cccc(O)c3)cc2)c1	Not Active	–
Oc1ccc(-c2ccc(Oc3cccc(O)c3)cc2)cc1	Not Active	–
Oc1cccc(Oc2ccc(-c3ccc(O)c(O)c3)cc2)c1	Not Active	–
COc1ccc(-c2ccc(Oc3cccc(OC)c3)cc2)cc1	Not Active	–
COc1cccc(Oc2ccc(-c3ccc(OC)c(OC)c3)cc2)c1	Not Active	–
COc1ccc(-c2ccc(Oc3cccc(OC)c3)cn2)cc1	Not Active	–
COc1ccc(Oc2cc(C)nc(-c3ccccc3)n2)cc1	Not Active	–
COc1ccc(-c2cc(Oc3cccc(OC)c3)ccn2)cc1	Not Active	–
Cc1cc(O)cc(Oc2ccnc(-c3ccc(O)cc3)c2)c1	Not Active	–
COc1ccc(C(=O)c2oc3ccccc3c2NC(=O)C(C)C)cc1Cl	Not Active	–
CCc1ccc(CNc2ccc(S(N)(=O)=O)cc2)cc1	Not Active	–
CCC[C@H](C(=O)Nc1ccc(F)c(F)c1F)c1ccccc1	Not Active	–
CCc1ccc([C@H]2C[C@H](c3cccc(C)c3)n3ncnc3N2)cc1	Not Active	–
O=C(O)c1ccccc1C(=O)N(Cc1cccnc1)Cc1ccc(Cl)cc1Cl	Not Active	–
O=C(O)c1ccccc1C(=O)Nc1ncccc1OCc1ccc(Cl)c(Cl)c1	Not Active	–
O=C1C(=O)N(CNc2ccc3ccccc3c2)c2ccccc21	Not Active	–
CC(=O)O[C@@H]1C[C@H]2C(C)(C)C(=O)C=C[C@]2(C)[C@H]2CC[C@@]3(C)[C@H](c4ccoc4)C(=O)[C@H]4O[C@]43[C@@]21C [EPOXYAZADIRADIONE]	–	10

same assay, conditions: read-out: Ki

Compound	Ki [µM]
NS(=O)(=O)c1ccc(NC2=CC(=O)C(=O)c3ccccc32)cc1	99
Oc1cccc(Oc2c(F)c(F)nc(N3CCOCC3)c2F)c1	8.6
Oc1cccc(Oc2c(F)c(N3CCOCC3)nc(F)c2Cl)c1	15.5
Oc1cccc(Oc2c(F)c(F)nc(N3CCCCC3)c2F)c1	28.6
Cc1cc(Oc2cccc(O)c2)nc(-c2ccccc2)n1	19.3
COc1ccc(-c2nnc3ccc(Oc4cccc(O)c4)nn23)cc1	122
Oc1cccc(Oc2ccnc(N3CCOCC3)c2)c1	43.4
COc1cccc(Oc2ccnc(N3CCOCC3)c2)c1	22.9
Oc1cccc(Oc2ccc(-c3cccc(O)c3)nc2)c1	6.9
Oc1ccc(-c2ccc(Oc3cccc(O)c3)cn2)cc1	67.6
COc1cccc(Oc2ccc(-c3cccc(OC)c3)nc2)c1	57.2
N#Cc1cccc(Oc2ccc(-c3cccc(O)c3)nc2)c1	0.37
COc1cc(OC)cc(Oc2ccnc(N3CCOCC3)c2)c1	122
COc1cc(C)cc(Oc2ccnc(N3CCOCC3)c2)c1	5.6
COc1cc(Cl)cc(Oc2ccnc(N3CCOCC3)c2)c1	2.6
CCOc1cccc(Oc2ccnc(N3CCOCC3)c2)c1	6.9
CCOc1cccc(Oc2cc(C)nc(N3CCOCC3)c2)c1	7.2
COc1cc(C)cc(Oc2cc(C)nc(N3CCOCC3)c2)c1	1.2
Cc1cc(Oc2cccc(C#N)c2)cc(N2CCOCC2)n1	11.3
COc1cccc(Oc2cc(C)nc(N3CCOCC3)c2)c1	0.043
COc1cccc(Oc2cc(C)nc(-c3ccccc3)n2)c1	5.5
Cc1cc(Oc2ccc(O)cc2)nc(-c2ccccc2)n1	93.3
Cc1cc(Oc2cccc(C#N)c2)nc(-c2ccccc2)n1	1.6
Cc1cc(Oc2cccc(O)c2)cc(-c2ccccc2)n1	0.039
COc1cccc(Oc2cc(C)nc(-c3ccccc3)c2)c1	7.7
Oc1ccc(-c2cc(Oc3cccc(O)c3)ccn2)cc1	3
COc1ccc(-c2cc(Oc3cc(C)cc(OC)c3)ccn2)cc1	0.37
COc1ccc(-c2cc(Oc3cc(C)cc(OC)c3)cc(C)n2)cc1	0.038
O=C1N=C(Nc2cccc(O)c2)S/C1=C\c1cccc(O)c1	20.6
NC(=O)CSC1=Nc2ccccc2C2=N[C@H](Cc3c[nH]c4ccccc34)C(=O)N12	25.4
